According to ChEMBL document CHEMBL2331480, “Novel naphthoquinone derivatives: synthesis and activity against human African trypanosomiasis” (Bioorg Med Chem Lett, 2013):

What was measured:
[1] = system: L6; assay: Cytotoxicity against rat L6 cells after 72 hrs by SRB assay; format: cell-based; conditions: L6, 72 h
In short: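 L-6 rat skeletal myoblasts seeded at 2 × 10^3 cells/100 µL in DMEM with 10% heat-inactivated FBS onto threefold serially diluted compounds, with solvent blanks; 72 h at 37 °C, 5% CO2. Cells fixed with TCA (10% final, 4 °C, 1 h), stained 45 min with 0.4% SRB in 1% acetic acid, dye solubilized in 10 mM Tris base pH 10.5.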

[2] = system: Trypanosoma brucei rhodesiense; assay: Antitrypanosomal activity against Trypanosoma brucei rhodesiense after 48 hrs by CellTiter-Glo assay; format: functional, organism-based
In short: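 T. b. rhodesiense bloodstream forms isolated from infected blood (citrate-glucose anticoagulant, diluted in HMI-9, low-speed spin), grown at 37 °C, 5% CO2 in HMI-9 with 10% heat-inactivated FBS and 10% Serum Plus. Compounds in DMSO pin-transferred onto diluted culture; 48 h at 37 °C; CellTiter-Glo read […] as percent of control; IC50 calculated.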

Compound	IC50 [1] [µM]	IC50 [2] [µM]
Cc1ccccc1NC1=C(Nc2ccccc2C)C(=O)c2ccccc2C1=O	> 450	20
Cc1ccccc1NC1=C(Nc2ccccc2C)C(=O)c2c(cccc2[N+](=O)[O-])C1=O	186	7
O=C1C(Nc2ccccc2)=C(Nc2ccccc2)C(=O)c2ccccc21	378	0.67
Cc1cccc(NC2=C(Nc3cccc(C)c3)C(=O)c3ccccc3C2=O)c1	> 450	21
Cc1cccc(NC2=C(Cl)C(=O)c3cccc([N+](=O)[O-])c3C2=O)c1	214	10
Cc1ccc(NC2=C(Cl)C(=O)c3c(cccc3[N+](=O)[O-])C2=O)cc1	169	6
Cc1ccc(NC2=C(Cl)C(=O)c3cccc([N+](=O)[O-])c3C2=O)cc1	186	8
O=C1C(Nc2ccccc2C(F)(F)F)=C(Cl)C(=O)c2c1cccc2[N+](=O)[O-]	95	0.05
Cc1cccc(NC2=C(Nc3cccc(C)c3)C(=O)c3c(cccc3[N+](=O)[O-])C2=O)c1	195	15
O=C1C(Cl)=C(Nc2ccccc2C(F)(F)F)C(=O)c2ccccc21	307	0.15
O=C1C(Cl)=C(Nc2ccccc2)C(=O)c2ccccc21	417	0.17
O=C1C(Cl)=C(Nc2ccc(C(F)(F)F)cc2)C(=O)c2c1cccc2[N+](=O)[O-]	121	2
Cc1ccccc1NC1=C(Cl)C(=O)c2cccc([N+](=O)[O-])c2C1=O	195	4
O=C1C(Nc2ccc(C(F)(F)F)cc2)=C(Cl)C(=O)c2c1cccc2[N+](=O)[O-]	115	0.8
Cc1cccc(NC2=C(Cl)C(=O)c3ccccc3C2=O)c1	> 450	18
O=C1C(Nc2ccccc2C(F)(F)F)=C(Nc2ccccc2C(F)(F)F)C(=O)c2ccccc21	292	0.45
Cc1ccc(NC2=C(Nc3ccc(C)cc3)C(=O)c3ccccc3C2=O)cc1	> 450	24
O=C1C(Cl)=C(Nc2ccc(C(F)(F)F)cc2)C(=O)c2ccccc21	292	0.8
Cc1ccc(NC2=C(Nc3ccc(C)cc3)C(=O)c3c(cccc3[N+](=O)[O-])C2=O)cc1	172	12
Cc1ccc(NC2=C(Cl)C(=O)c3ccccc3C2=O)cc1	> 450	20
O=C1C(Cl)=C(Nc2ccccc2C(F)(F)F)C(=O)c2c1cccc2[N+](=O)[O-]	75	0.07
O=C1C(Nc2ccc(C(F)(F)F)cc2)=C(Nc2ccc(C(F)(F)F)cc2)C(=O)c2c1cccc2[N+](=O)[O-]	97	4
Cc1cccc(NC2=C(Cl)C(=O)c3c(cccc3[N+](=O)[O-])C2=O)c1	223	11
O=C1C(Nc2ccc(C(F)(F)F)cc2)=C(Nc2ccc(C(F)(F)F)cc2)C(=O)c2ccccc21	276	2
Cc1ccccc1NC1=C(Cl)C(=O)c2c(cccc2[N+](=O)[O-])C1=O	210	3
O=C1C(Nc2ccccc2C(F)(F)F)=C(Nc2ccccc2C(F)(F)F)C(=O)c2c1cccc2[N+](=O)[O-]	88	0.09
Cc1ccccc1NC1=C(Cl)C(=O)c2ccccc2C1=O	> 450	18
